From ChEMBL document CHEMBL4673370, “Modifications at C(5) of 2-(2-Pyrrolidinyl)-Substituted 1,4-Benzodioxane Elicit Potent α4β2 Nicotinic Acetylcholine Receptor Partial Agonism with High Selectivity over the α3β4 Subtype” (J Med Chem, 2020)

Tests used:
[1] = target: T1, Neuronal acetylcholine receptor; alpha3/beta4 (Homo sapiens, UniProt P30926+P32297); experiment: Displacement of [3H]-epibatidine from human alpha3beta4 transfected in HEK293 cell membranes preincubated for 5 mins followed by [3H]-epibatidine addition and measured after overnight incubation by liquid scintillation beta counter analysis; design: species or system Membrane
How it was run: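 Membranes (rat cerebral cortex for α4β2; HEK cells stably transfected with human α3β4) were pre-exposed to rising compound concentrations for 5 min. They were then incubated overnight at 4 °C with [3H]epibatidine (0.1 nM for α4β2, 0.25 nM for α3β4). Samples were filtered on PEI-soaked GFC filters and counted by β scintillation. Nonspecific binding was set with 100 nM epibatidine.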

[2] = target: Neuronal acetylcholine receptor; alpha4/beta2 (Rattus norvegicus, UniProt P09483+P12390); experiment: Displacement of [3H]-Epibatidine from alpha4beta2 nAChR in rat cerebral cortex membrane preincubated for 5 mins followed by [3H]-Epibatidine addition and measured after overnight incubation by liquid scintillation beta counter analysis; type: cell membranes
How it was run: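 Membranes (rat cerebral cortex for α4β2; HEK cells stably transfected with human α3β4) were pre-exposed to rising compound concentrations for 5 min. Samples were filtered on PEI-soaked GFC filters and counted by β scintillation. Nonspecific binding was set with 100 nM epibatidine.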

[3] = target: Neuronal acetylcholine receptor subunit alpha-7 (Rattus norvegicus, UniProt Q05941); experiment: Displacement of [125I]alpha-bungarotoxin from alpha7nAChR in rat hippocampus membranes preincubated for 5 mins followed by [125I]alpha-bungarotoxin addition and measured after overnight incubation by liquid scintillation beta counter analysis; type: cell membranes, Membrane
[4] = Agonist activity at human alpha4beta2 S108A mutant transfected in rat GH4-C1 cells at holding potential of -70 mV by whole cell patch clamp electrophysiology method; type: cell-based
How it was run: (§1)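 GH4C1 cells were transiently transfected by magnetofection with 0.5 μg of each human subunit cDNA (wild-type or S108A α4β2; α3β4). Whole-cell currents were recorded in HEPES-buffered saline at pH 7.3, with CsCl/BAPTA pipettes and fast perfusion of agonist. Concentrations were applied sequentially, and peak currents were normalized to 100 μM ACh on the same cell. EC50, Imax and Hill coefficient came from a Hill-equation fit.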

[5] = tested on: GH4-C1; experiment: Agonist activity at human alpha4beta2 S108A mutant transfected in rat GH4-C1 cells assessed as maximum response at holding potential of -70 mV by whole cell patch clamp electrophysiology method relative to ACh; type: cell-based; how it was run: as §1
[6] = target: T2, Neuronal acetylcholine receptor; alpha4/beta2 (Homo sapiens, UniProt P17787+P43681); experiment: Agonist activity at wild type human alpha4beta2 transfected in rat GH4-C1 cells at holding potential of -70 mV by whole cell patch clamp electrophysiology method; type: cell-based; how it was run: as §1
[7] = target: T2, Neuronal acetylcholine receptor; alpha4/beta2; experiment: Partial agonist activity at wild type human alpha4beta2 transfected in rat GH4-C1 cells assessed as maximum response at holding potential of -70 mV by whole cell patch clamp electrophysiology method relative to ACh; type: cell-based; how it was run: as §1
[8] = Selectivity index, ratio of Ki for displacement of [3H]-Epibatidine from wild type human alpha4beta2 nAChR transfected in Hela cell membrane to Ki for displacement of [3H]-Epibatidine from human alpha4beta2 nAChR S108A mutant transfected in Hela cell membrane; type: cell membranes
How it was run: (§2)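 HeLa cells were transiently transfected (JetPEI) with 7.5 μg each of α4 and β2 (wild-type or mutant) cDNA and harvested after 24 h. Membranes were pre-exposed to compounds for 5 min, then incubated overnight at 4 °C with 0.1 nM [3H]epibatidine, filtered and counted by β scintillation. Ki came from the Cheng–Prusoff equation, three independent experiments in duplicate.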

[9] = target: T2, Neuronal acetylcholine receptor; alpha4/beta2; experiment: Displacement of [3H]-epibatidine from wild type human alpha4beta2 nAChR transfected in human Hela cell membranes preincubated for 5 mins followed by [3H]-epibatidine addition and measured after overnight incubation by liquid scintillation beta counter analysis; how it was run: as §2
[10] = Displacement of [3H]-epibatidine from human alpha4beta2 nAChR S108A mutant transfected in human Hela cell membranes preincubated for 5 mins followed by [3H]-Epibatidine addition and measured after overnight incubation by liquid scintillation beta counter analysis; how it was run: as §2
[11] = target: T2, Neuronal acetylcholine receptor; alpha4/beta2; experiment: Partial agonist activity at human alpha4beta2 transfected in rat GH4-C1 cells assessed as maximum response at holding potential of -70 mV by whole cell patch clamp electrophysiology method relative to ACh; type: cell-based; how it was run: as §1
[12] = target: T1, Neuronal acetylcholine receptor; alpha3/beta4; experiment: Partial agonist activity at human alpha3beta4 transfected in rat GH4-C1 cells at holding potential of -70 mV by whole cell patch clamp electrophysiology method; type: cell-based; how it was run: as §1
[13] = target: T1, Neuronal acetylcholine receptor; alpha3/beta4; experiment: Partial agonist activity at human alpha3beta4 transfected in rat GH4-C1 cells assessed as maximum response at holding potential of -70 mV by whole cell patch clamp electrophysiology method relative to ACh; type: cell-based; how it was run: as §1
[14] = target: T2, Neuronal acetylcholine receptor; alpha4/beta2; experiment: Partial agonist activity at human alpha4beta2 transfected in rat GH4-C1 cells at holding potential of -70 mV by whole cell patch clamp electrophysiology method; type: cell-based; how it was run: as §1
[15] = target: T1, Neuronal acetylcholine receptor; alpha3/beta4; experiment: Antagonist activity at human alpha3beta4 transfected in rat GH4-C1 cells assessed as inhibition of ACh-induced response at holding potential of -70 mV by whole cell patch clamp electrophysiology method; type: cell-based

T2 sequence (P17787 whole entry): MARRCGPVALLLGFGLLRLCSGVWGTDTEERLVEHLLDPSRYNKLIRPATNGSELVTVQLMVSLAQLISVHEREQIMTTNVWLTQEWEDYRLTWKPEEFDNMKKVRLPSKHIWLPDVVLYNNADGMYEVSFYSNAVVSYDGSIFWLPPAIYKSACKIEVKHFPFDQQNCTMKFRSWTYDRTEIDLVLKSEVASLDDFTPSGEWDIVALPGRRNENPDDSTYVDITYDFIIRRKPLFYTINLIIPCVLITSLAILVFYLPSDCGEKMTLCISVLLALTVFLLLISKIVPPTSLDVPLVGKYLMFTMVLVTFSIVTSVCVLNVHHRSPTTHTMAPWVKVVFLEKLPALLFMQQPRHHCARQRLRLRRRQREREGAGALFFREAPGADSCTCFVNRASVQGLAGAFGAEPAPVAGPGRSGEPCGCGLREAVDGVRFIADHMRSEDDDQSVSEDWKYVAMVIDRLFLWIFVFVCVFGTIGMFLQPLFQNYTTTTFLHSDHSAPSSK
T2 sequence (P43681 whole entry): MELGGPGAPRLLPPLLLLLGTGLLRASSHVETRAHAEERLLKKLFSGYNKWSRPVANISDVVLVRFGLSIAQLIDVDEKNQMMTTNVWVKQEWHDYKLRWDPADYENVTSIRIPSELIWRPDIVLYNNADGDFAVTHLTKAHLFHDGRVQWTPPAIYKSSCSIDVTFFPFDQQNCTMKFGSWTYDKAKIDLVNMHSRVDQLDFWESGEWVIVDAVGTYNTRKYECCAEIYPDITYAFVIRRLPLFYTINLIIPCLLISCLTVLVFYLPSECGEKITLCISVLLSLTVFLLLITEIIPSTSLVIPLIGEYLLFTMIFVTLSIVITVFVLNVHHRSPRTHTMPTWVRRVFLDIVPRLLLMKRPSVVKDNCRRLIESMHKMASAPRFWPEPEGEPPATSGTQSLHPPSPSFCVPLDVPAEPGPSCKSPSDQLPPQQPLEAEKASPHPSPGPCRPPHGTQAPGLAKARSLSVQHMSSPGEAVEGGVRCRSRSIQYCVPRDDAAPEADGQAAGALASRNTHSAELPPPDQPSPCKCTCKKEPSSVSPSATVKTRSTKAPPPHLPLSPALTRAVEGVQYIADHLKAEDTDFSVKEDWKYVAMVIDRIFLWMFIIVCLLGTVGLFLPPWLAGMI
Chain of Neuronal acetylcholine receptor; alpha4/beta2 (Rattus norvegicus, UniProt P09483+P12390) (P09483 whole entry): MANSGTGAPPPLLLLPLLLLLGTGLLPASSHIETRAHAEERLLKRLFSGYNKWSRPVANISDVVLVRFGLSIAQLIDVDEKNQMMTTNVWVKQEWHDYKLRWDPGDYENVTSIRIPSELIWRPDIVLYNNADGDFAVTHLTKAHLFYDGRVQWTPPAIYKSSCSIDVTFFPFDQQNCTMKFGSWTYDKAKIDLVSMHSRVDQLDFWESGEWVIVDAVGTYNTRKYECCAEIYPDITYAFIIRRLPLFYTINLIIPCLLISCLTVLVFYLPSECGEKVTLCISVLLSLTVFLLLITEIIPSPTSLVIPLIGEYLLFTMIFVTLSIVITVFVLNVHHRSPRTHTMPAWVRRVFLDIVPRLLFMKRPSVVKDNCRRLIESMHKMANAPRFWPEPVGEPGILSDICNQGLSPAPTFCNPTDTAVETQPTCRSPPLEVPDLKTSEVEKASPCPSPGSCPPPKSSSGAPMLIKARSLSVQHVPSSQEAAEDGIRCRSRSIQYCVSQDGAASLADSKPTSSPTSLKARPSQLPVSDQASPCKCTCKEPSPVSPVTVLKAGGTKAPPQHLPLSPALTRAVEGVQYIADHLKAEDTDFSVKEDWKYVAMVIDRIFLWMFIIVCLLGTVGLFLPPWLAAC
Chain of Neuronal acetylcholine receptor; alpha4/beta2 (Rattus norvegicus, UniProt P09483+P12390) (P12390 whole entry): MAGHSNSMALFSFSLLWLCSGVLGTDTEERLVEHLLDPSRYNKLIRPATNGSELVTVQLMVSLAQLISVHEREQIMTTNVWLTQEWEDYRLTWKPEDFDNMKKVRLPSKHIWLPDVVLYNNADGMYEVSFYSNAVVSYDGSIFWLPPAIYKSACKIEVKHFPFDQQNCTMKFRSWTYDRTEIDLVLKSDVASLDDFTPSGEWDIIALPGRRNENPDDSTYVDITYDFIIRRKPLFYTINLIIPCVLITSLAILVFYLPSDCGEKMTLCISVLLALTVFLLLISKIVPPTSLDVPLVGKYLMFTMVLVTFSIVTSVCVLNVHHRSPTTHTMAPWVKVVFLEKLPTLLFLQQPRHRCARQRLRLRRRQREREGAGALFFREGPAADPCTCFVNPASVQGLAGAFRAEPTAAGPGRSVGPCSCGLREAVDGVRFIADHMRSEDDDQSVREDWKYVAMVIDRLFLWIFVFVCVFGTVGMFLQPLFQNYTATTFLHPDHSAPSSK
T1 sequence (P30926 whole entry): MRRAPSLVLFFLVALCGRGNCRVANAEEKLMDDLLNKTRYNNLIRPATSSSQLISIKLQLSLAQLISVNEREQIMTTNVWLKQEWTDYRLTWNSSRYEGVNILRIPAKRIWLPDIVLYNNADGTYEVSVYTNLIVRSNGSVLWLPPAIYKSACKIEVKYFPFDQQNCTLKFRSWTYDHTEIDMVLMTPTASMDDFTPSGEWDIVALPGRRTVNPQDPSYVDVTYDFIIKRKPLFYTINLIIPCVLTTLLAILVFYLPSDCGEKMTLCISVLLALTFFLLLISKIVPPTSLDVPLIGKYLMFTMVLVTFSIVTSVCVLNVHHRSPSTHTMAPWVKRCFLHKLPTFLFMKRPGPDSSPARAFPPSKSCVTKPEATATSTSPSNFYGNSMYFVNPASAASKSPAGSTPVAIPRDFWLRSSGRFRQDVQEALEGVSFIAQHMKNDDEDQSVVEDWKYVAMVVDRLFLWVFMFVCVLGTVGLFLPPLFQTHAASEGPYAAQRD
T1 sequence (P32297 whole entry): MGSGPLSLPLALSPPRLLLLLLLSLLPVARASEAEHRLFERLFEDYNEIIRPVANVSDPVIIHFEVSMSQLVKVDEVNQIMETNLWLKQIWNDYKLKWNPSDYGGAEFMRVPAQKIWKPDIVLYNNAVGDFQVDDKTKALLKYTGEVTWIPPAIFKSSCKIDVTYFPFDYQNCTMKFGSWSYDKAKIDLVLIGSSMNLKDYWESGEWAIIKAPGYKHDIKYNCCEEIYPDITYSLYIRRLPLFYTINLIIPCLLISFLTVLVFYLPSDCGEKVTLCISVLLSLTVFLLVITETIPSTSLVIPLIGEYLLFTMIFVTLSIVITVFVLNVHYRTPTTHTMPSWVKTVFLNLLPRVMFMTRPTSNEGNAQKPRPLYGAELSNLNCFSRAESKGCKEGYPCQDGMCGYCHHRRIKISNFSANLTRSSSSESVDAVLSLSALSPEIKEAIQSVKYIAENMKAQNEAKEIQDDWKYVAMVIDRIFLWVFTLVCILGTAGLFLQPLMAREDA
Chain of Neuronal acetylcholine receptor subunit alpha-7 (Q05941 whole entry): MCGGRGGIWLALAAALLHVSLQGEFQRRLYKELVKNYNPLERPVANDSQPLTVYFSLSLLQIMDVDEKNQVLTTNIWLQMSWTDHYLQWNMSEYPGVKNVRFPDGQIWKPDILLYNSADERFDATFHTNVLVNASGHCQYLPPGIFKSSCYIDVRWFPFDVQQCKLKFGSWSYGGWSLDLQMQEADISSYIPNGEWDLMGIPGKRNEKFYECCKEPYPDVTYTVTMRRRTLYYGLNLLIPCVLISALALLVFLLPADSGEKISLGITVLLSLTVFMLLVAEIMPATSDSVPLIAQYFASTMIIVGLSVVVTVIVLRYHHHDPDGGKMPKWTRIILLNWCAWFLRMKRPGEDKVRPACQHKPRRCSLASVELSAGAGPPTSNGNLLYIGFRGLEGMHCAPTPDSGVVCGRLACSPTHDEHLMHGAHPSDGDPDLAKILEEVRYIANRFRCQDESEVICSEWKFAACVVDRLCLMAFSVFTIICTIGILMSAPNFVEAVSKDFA

Row | Compound | Ki [1] | Ki [2] | Ki [3] | other results
1 | CN(C)c1ccc2c(c1)O[C@H]([C@@H]1CCCN1C)CO2 | 2.2 µM | 147 µM | – | –
2 | CN1CCC[C@H]1[C@H]1COc2cc(N)ccc2O1 | 8.6 µM | 74 µM | > 10 µM | –
3 | CN1CCC[C@H]1[C@H]1COc2ccc([N+](=O)[O-])cc2O1 | 2.1 µM | 33 µM | 42.2 µM | –
4 | CN1CCC[C@H]1[C@@H]1COc2ncccc2O1 | – | 0.41 µM | 89 µM | EC50 [4]: 2.6 µM; Imax [5]: 26%; EC50 [6]: 2.6 µM; Imax [7]: 26%; Ratio Ki [8]: 0.43; Ki [9]: 0.114 µM; Ki [10]: 0.265 µM; Imax [11]: 24.2%
5 | CN1CCC[C@H]1[C@@H]1COc2c(N)cccc2O1 | 3.9 µM | 7.1 µM | 109 µM | –
6 | CC(=O)Nc1ccc2c(c1)O[C@@H]([C@@H]1CCCN1C)CO2 | 8.7 µM | 46 µM | – | –
7 | CN1CCC[C@H]1[C@H]1COc2cc(-c3ccccc3)ccc2O1 | 5.8 µM | 92 µM | 2.1 µM | –
8 | CN1CCC[C@H]1[C@@H]1COc2ccc(N)cc2O1 | 0.019 µM | 0.022 µM | 2.6 µM | Ratio Ki [8]: 7.7; Ki [9]: 0.046 µM; Ki [10]: 0.006 µM; EC50 [12]: 19 µM; Imax [13]: 24%; EC50 [14]: 14 µM; Imax [11]: 36%
9 | CN1CCC[C@H]1[C@H]1COc2c(cccc2-c2ccccc2)O1 | 5.3 µM | 7.3 µM | 50 µM | –
10 | CN(C)c1ccc2c(c1)O[C@@H]([C@@H]1CCCN1C)CO2 | 25 µM | 49 µM | > 10 µM | –
11 | CN1CCC[C@H]1[C@@H]1COc2cc([N+](=O)[O-])ccc2O1 | 15 µM | 46 µM | 31.5 µM | –
12 | CN1CCC[C@H]1[C@@H]1COc2cc(O)ccc2O1 | 1.9 µM | 50 µM | 26.8 µM | –
13 | CN1CCC[C@H]1[C@H]1COc2c(cccc2[N+](=O)[O-])O1 | 6.7 µM | 0.335 µM | – | –
14 | CN1CCC[C@H]1[C@@H]1COc2c(O)cccc2O1 | 3.9 µM | 0.55 µM | – | –
15 | CN1CCC[C@H]1[C@H]1COc2c(N)cccc2O1 | 13 µM | 0.131 µM | 44.5 µM | EC50 [4]: 2.4 µM; Imax [5]: 31%; EC50 [6]: 2.4 µM; Imax [7]: 31%; Ratio Ki [8]: 2.4; Ki [9]: 0.373 µM; IC50 [15]: 54.6 µM; Ki [10]: 0.156 µM; EC50 [12]: 8.7 µM; Imax [13]: 38.2%; EC50 [14]: 0.005 µM; Imax [11]: 21.8%
16 | CN1CCC[C@H]1[C@@H]1COc2ccc([N+](=O)[O-])cc2O1 | 4.5 µM | 14 µM | 10.4 µM | –
17 | CN1CCC[C@H]1[C@H]1COc2ccc(O)cc2O1 | 0.7 µM | – | – | –
18 | CN1CCC[C@H]1[C@@H]1COc2ccccc2O1 | – | – | – | Ratio Ki [8]: 1.29; Ki [9]: 1.17 µM; Ki [10]: 0.912 µM
19 | CN1CCC[C@H]1[C@H]1COc2cc([N+](=O)[O-])ccc2O1 | 4.8 µM | > 100 µM | 13.5 µM | –
20 | CN1CCC[C@H]1[C@@H]1COc2cc(-c3ccccc3)ccc2O1 | 5.4 µM | 59 µM | 8.1 µM | –
21 | CN1CCC[C@H]1[C@H]1COc2cc(O)ccc2O1 | 6 µM | 71 µM | 10.5 µM | –
22 | CN1CCC[C@H]1[C@H]1COc2c(O)cccc2O1 | > 100 µM | 1.7 µM | – | –
23 | CN1CCC[C@H]1[C@H]1COc2ccc(N)cc2O1 | 0.18 µM | 0.14 µM | 19.1 µM | –
24 | CN1CCC[C@H]1[C@@H]1COc2c(cccc2-c2ccccc2)O1 | 2.7 µM | 0.64 µM | 45.5 µM | –
25 | CN1CCC[C@H]1[C@@H]1COc2ccc(O)cc2O1 | – | – | – | EC50 [4]: 3.8 µM; Imax [5]: 29%; EC50 [6]: 3.8 µM; Ratio Ki [8]: 5.6; Ki [9]: 0.0067 µM; Ki [10]: 0.0012 µM
26 | CC(=O)Nc1ccc2c(c1)O[C@H]([C@@H]1CCCN1C)CO2 | 1.9 µM | 6.5 µM | > 10 µM | –
27 | CN1CCC[C@H]1[C@@H]1COc2cc(N)ccc2O1 | 3.5 µM | 86 µM | – | –
28 | CN1CCC[C@H]1[C@@H]1COc2c(cccc2[N+](=O)[O-])O1 | 1.1 µM | 12.2 µM | – | –
